ChEMBL document CHEMBL1138050, “Furan-2-ylmethylene thiazolidinediones as novel, potent, and selective inhibitors of phosphoinositide 3-kinase gamma” (J Med Chem, 2006)

How the values were obtained:
[1] = molecular target: Serine/threonine-protein kinase Sgk1 (Homo sapiens) (UniProt O00141); assay: Residual activity at human SGK at 10 uM in presence of 10 uM ATP relative to control
How it was run: (§1)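 Single-concentration counter-screen across a panel of 80 Ser/Thr and Tyr protein kinases. Compound was tested at 10 µM with ATP at 10 µM. Activity remaining in each kinase is expressed relative to control.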

[2] = molecular target: Tyrosine-protein kinase ABL1 (Homo sapiens) (UniProt P00519); assay: Residual activity at human Abl at 10 uM in presence of 10 uM ATP relative to control
How it was run: (§2)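 Panel of Ser/Thr and Tyr protein kinases, each tested with 10 µM compound in the presence of 10 µM ATP; activity expressed relative to control.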

[3] = molecular target: Cyclin-dependent kinase 2/cyclin A (Homo sapiens) (UniProt P24941+P20248+P78396); assay: Residual activity at human CDK2/CyclinA at 10 uM in presence of 10 uM ATP relative to control; type: protein-complex assay; how it was run: as §2
[4] = molecular target: T1, Phosphatidylinositol 4,5-bisphosphate 3-kinase catalytic subunit delta isoform (Homo sapiens, UniProt O00329); assay: Inhibition of human PI3Kdelta
T1 sequence (O00329 whole entry): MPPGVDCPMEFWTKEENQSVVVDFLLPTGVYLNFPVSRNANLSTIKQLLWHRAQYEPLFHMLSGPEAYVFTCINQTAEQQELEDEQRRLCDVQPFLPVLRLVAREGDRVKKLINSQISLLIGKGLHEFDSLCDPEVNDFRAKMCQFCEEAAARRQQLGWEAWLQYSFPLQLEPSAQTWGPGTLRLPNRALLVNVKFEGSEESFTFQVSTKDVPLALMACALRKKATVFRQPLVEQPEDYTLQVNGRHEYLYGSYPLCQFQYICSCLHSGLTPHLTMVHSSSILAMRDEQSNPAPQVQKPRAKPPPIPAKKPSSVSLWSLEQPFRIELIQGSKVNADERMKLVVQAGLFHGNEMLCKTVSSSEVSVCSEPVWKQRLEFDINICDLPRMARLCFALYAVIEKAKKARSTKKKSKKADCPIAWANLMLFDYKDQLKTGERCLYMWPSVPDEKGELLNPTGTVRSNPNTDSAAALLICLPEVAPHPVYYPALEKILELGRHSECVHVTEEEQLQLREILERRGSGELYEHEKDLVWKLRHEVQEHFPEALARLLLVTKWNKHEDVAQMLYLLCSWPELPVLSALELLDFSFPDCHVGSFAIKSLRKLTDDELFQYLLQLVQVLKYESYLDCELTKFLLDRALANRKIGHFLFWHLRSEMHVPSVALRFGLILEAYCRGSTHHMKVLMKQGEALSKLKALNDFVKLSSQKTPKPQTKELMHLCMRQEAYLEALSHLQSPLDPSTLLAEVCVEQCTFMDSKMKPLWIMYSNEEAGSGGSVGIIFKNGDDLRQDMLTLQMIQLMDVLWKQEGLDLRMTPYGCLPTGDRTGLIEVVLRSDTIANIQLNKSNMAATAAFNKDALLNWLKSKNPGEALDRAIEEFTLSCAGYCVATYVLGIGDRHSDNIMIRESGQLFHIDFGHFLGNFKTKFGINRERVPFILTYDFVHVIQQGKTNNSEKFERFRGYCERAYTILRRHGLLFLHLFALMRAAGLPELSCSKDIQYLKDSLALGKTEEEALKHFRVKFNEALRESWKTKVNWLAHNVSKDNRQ

[5] = molecular target: Cyclin-dependent kinase 2/cyclin E (Homo sapiens) (UniProt P24864+P24941+O96020); assay: Residual activity at human CDK2/CyclinE at 10 uM in presence of 10 uM ATP relative to control; type: protein-complex assay; how it was run: as §2
[6] = molecular target: Insulin-like growth factor 1 receptor (Homo sapiens) (UniProt P08069); assay: Residual activity at human IGF1R at 10 uM in presence of 10 uM ATP relative to control; how it was run: as §2
[7] = molecular target: Tyrosine-protein kinase receptor UFO (Homo sapiens) (UniProt P30530); assay: Residual activity at human Axl at 10 uM in presence of 10 uM ATP relative to control; how it was run: as §2
[8] = molecular target: Aurora kinase A (Homo sapiens) (UniProt O14965); assay: Residual activity at human Aurora A at 10 uM in presence of 10 uM ATP relative to control; how it was run: as §2
Monocyte = assay: Inhibition of MCP1-induced chemotaxis of mouse primary monocytes; type: functional, cell-based
How it was run: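 Cells were starved and pretreated with inhibitor or DMSO, then chemotaxis was induced with MCP-1 (10^-9 M). Primary mouse monocytes: 10^7 5-day bone-marrow-derived monocytes in medium with 0.5% BSA and compound, placed in the upper chamber of a 5 µm transwell. MCP-1 plus compound in the lower chamber. After 3 h at 37 °C, 5% CO2, cells in the lower chamber were counted. IC50.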

[9] = Dissociation constant, pKa of the compound; type: physicochemical
How it was run: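 UV-metric titration under argon at 25 ± 0.5 °C. 10 mM DMSO stock diluted into 0.15 M KCl containing 60, 50, 40 or 30 wt% MeOH, with 0.25 mM KH2PO4. Brought to pH 11.0 with 0.5 M KOH, then titrated with 0.5 M HCl to pH 4, at most 0.15 pH unit per step. UV 200-500 nm recorded after each addition; Yasuda-Shedlovsky extrapolation to zero cosolvent.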

[10] = molecular target: Mitogen-activated protein kinase 12 (Homo sapiens) (UniProt P53778); assay: Residual activity at human SAPK3 at 10 uM in presence of 10 uM ATP relative to control; how it was run: as §1
[11] = molecular target: Mitogen-activated protein kinase 10 (Homo sapiens) (UniProt P53779); assay: Residual activity at human JNK3 at 10 uM in presence of 10 uM ATP relative to control; how it was run: as §1
[12] = molecular target: Phosphatidylinositol 4,5-bisphosphate 3-kinase catalytic subunit beta isoform (Homo sapiens, UniProt P42338); assay: Inhibition of human PI3Kbeta
[13] = molecular target: Insulin receptor (Homo sapiens) (UniProt P06213); assay: Residual activity at human IR at 10 uM in presence of 10 uM ATP relative to control; how it was run: as §2
[14] = molecular target: Dual specificity mitogen-activated protein kinase kinase 7 (Homo sapiens) (UniProt O14733); assay: Residual activity at human MKK7-beta at 10 uM in presence of 10 uM ATP relative to control; how it was run: as §1
[15] = molecular target: Platelet-derived growth factor receptor beta (Homo sapiens) (UniProt P09619); assay: Residual activity at human PDGFRbeta at 10 uM in presence of 10 uM ATP relative to control; how it was run: as §1
[16] = molecular target: Dual specificity mitogen-activated protein kinase kinase 4 (Mus musculus) (UniProt P47809); assay: Residual activity at mouse MKK4 at 10 uM in presence of 10 uM ATP relative to control; how it was run: as §1
[17] = molecular target: Fibroblast growth factor receptor 3 (Homo sapiens) (UniProt P22607); assay: Residual activity at human FGFR3 at 10 uM in presence of 10 uM ATP relative to control; how it was run: as §2
[18] = molecular target: Protein kinase C theta type (Homo sapiens) (UniProt Q04759); assay: Residual activity at human PKCtheta at 10 uM in presence of 10 uM ATP relative to control; how it was run: as §1

Chain of Insulin-like growth factor 1 receptor (Homo sapiens) (P08069 31-736 limits assumed): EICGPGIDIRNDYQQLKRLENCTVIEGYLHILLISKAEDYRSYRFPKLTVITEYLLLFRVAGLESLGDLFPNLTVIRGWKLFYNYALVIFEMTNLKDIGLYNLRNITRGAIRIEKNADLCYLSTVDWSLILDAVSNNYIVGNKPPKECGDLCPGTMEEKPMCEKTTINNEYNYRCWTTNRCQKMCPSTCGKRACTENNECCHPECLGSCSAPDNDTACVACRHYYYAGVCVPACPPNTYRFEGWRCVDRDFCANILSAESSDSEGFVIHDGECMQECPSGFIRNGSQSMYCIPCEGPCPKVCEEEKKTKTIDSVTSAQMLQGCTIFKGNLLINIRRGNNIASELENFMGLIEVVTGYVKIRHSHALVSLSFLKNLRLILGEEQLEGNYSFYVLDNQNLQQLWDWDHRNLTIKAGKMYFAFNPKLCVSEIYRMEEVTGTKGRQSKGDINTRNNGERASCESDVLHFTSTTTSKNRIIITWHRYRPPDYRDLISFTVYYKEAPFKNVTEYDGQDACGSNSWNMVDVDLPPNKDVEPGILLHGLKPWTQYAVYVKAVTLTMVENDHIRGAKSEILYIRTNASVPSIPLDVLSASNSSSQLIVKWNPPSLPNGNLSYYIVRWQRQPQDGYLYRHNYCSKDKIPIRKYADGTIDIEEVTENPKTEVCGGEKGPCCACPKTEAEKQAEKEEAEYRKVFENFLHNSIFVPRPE
Chain of Insulin-like growth factor 1 receptor (Homo sapiens) (P08069 741-1367 limits assumed): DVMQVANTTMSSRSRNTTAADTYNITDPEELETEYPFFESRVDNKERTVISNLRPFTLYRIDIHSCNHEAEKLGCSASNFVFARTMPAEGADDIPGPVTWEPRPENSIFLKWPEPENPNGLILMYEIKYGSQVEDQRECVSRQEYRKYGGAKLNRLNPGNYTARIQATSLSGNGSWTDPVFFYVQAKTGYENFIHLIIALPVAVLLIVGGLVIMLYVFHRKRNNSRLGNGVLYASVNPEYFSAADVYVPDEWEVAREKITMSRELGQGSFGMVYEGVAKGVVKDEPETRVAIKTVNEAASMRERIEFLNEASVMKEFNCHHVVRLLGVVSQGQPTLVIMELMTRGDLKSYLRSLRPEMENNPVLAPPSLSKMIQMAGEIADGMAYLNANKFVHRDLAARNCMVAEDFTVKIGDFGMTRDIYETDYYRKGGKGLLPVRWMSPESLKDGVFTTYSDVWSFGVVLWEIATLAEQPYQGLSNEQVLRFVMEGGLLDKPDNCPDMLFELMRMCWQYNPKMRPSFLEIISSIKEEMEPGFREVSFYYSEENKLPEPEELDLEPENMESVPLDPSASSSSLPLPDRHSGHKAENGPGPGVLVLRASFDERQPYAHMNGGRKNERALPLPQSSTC
Chain of Phosphatidylinositol 4,5-bisphosphate 3-kinase catalytic subunit beta isoform (P42338 whole entry, canonical isoform): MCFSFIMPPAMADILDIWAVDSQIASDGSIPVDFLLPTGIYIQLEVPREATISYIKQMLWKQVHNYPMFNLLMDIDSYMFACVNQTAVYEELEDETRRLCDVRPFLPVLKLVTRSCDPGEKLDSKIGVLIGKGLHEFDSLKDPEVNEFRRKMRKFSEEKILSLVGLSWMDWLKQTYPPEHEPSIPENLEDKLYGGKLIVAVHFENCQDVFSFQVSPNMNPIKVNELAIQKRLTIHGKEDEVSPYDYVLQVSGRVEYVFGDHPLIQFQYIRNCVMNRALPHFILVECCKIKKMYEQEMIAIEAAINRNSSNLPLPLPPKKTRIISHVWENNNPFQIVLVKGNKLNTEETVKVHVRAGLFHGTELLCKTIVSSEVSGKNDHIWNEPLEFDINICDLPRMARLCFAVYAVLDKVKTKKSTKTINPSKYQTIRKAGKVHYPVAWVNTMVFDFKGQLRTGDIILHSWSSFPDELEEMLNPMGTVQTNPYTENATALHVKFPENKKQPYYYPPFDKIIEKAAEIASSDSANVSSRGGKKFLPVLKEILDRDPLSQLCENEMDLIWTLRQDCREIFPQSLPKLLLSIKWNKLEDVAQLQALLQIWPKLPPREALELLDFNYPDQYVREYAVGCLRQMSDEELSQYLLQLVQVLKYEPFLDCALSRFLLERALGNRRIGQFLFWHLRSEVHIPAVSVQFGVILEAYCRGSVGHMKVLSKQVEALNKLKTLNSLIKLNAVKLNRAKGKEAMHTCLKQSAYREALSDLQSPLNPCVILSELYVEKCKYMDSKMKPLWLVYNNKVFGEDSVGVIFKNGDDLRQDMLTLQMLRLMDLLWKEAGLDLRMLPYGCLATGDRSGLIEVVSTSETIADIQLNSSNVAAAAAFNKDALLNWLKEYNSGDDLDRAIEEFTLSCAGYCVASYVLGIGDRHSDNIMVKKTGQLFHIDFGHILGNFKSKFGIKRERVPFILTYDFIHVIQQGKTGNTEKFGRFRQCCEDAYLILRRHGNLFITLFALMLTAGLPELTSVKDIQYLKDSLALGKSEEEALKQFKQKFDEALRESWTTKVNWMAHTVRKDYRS
Chain of Tyrosine-protein kinase ABL1 (Homo sapiens) (P00519 whole entry): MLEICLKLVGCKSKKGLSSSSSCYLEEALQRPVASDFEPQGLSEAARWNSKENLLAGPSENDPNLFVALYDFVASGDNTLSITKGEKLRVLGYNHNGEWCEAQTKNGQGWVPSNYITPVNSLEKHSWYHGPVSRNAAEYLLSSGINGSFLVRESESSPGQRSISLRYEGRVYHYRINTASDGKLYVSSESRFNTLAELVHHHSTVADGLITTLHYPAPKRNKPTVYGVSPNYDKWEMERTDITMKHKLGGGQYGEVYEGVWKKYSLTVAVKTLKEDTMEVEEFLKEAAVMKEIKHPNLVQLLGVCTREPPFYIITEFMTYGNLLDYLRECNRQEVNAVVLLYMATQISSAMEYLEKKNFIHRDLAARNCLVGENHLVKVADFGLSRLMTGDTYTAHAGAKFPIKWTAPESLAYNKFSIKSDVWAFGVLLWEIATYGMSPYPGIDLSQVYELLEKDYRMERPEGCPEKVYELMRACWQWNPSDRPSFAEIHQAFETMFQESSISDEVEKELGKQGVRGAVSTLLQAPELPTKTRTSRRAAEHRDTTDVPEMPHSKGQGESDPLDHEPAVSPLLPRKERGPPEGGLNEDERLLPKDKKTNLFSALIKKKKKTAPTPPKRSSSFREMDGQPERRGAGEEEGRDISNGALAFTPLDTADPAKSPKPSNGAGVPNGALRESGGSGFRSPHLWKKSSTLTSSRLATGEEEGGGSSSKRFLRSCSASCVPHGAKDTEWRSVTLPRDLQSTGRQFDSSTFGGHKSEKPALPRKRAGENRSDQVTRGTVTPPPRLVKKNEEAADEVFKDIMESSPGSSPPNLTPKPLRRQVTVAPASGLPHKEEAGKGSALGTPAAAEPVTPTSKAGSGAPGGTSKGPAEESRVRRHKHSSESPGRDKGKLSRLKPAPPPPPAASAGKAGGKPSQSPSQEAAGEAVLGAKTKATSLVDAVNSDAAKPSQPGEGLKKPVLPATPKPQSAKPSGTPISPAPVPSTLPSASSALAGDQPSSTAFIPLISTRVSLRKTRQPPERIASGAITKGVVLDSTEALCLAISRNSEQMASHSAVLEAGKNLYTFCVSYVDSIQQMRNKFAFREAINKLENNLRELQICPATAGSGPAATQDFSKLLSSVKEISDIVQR
Chain of Insulin receptor (Homo sapiens) (P06213 28-758 limits assumed): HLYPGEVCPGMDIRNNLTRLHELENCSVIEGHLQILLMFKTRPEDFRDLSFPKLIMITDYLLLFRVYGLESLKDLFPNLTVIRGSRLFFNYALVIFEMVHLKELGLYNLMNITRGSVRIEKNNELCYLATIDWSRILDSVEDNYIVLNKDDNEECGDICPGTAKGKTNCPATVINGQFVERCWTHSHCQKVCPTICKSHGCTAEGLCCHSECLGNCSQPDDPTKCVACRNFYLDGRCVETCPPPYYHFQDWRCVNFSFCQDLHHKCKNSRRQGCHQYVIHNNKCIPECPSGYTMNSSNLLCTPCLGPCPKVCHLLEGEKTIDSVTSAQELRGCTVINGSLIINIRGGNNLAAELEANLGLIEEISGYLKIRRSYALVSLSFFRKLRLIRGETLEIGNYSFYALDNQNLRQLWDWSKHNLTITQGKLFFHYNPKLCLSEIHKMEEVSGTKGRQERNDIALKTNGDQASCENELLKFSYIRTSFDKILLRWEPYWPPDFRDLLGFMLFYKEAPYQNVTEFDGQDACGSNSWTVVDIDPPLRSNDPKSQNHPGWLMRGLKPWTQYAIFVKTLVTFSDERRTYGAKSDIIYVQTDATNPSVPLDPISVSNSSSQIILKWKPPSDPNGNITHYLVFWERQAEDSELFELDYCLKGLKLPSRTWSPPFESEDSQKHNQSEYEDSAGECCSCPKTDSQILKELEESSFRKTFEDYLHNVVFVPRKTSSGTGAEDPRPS
Chain of Insulin receptor (Homo sapiens) (P06213 763-1382 limits assumed): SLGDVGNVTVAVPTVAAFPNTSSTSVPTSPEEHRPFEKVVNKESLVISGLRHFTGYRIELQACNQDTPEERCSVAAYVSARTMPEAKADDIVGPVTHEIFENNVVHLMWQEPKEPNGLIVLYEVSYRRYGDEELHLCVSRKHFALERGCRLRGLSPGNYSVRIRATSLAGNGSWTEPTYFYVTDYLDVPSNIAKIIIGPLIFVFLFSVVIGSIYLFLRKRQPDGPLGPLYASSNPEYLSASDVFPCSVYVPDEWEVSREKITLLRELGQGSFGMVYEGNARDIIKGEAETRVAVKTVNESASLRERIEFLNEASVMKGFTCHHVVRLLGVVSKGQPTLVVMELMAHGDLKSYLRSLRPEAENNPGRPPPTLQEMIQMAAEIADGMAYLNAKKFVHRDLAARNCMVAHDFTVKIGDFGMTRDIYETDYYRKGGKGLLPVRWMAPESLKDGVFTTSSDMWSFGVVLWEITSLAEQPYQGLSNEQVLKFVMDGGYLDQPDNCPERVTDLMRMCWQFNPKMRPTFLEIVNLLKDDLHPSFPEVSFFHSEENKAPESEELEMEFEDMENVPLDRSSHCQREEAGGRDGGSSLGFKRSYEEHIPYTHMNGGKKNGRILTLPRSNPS

Activity [1]: 98%
Activity [2]: 92%
Activity [3]: 84%
IC50 [4]: 20 µM
Activity [5]: 93%
Activity [6]: 96%
Activity [7]: 74%
Activity [8]: 85%
IC50 (Monocyte): 52 µM
pKa [9]: 8.4
Activity [10]: 93%
Activity [11]: 86%
IC50 [12]: 20 µM
Activity [13]: 90%
Activity [14]: 2%
Activity [15]: 96%
Activity [16]: 85%
Activity [17]: 121%
Activity [18]: 102%
Structure (SMILES): O=C1NC(=O)/C(=C/c2ccc(-c3ccc(F)cc3O)o2)S1
